Source: PubChem
NR2E3 ag-1 = agonists of human NR2E3 nuclear receptor; Q9Y5X4; inhibition of corepressor binding, % at 3.98 µM; CHO-S Gal4-NCOR/VP16-NR2E3 two-hybrid, luciferase; AID 602229; hit rate 0.35% among 360,000;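 active = inhibition above the mean of all tested compounds plus 3 SD, cut at about 70% in these data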;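 note: 0% = DMSO with NR2E3 transfected cells and 100% = cells lacking NR2E3 construct; higher means lower luciferase signal from less NR2E3 corepressor binding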
CHT inh = inhibitors of human choline transporter CHT. Q9GZV3. CHT-expressing cells, membrane potential dye, choline response; stronger effect = lower value. B-score at 10 µM. hit rate 0.86% among 310,000;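 active = B-score over 3 SD under the library average, and starting fluorescence ratio not unusually high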;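 note: choline stimulus applied at its EC90 after an EC20 pre-addition; B-score computed on integrated fluorescence ratio after choline addition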
Target sequence (Q9GZV3 whole entry, looked up): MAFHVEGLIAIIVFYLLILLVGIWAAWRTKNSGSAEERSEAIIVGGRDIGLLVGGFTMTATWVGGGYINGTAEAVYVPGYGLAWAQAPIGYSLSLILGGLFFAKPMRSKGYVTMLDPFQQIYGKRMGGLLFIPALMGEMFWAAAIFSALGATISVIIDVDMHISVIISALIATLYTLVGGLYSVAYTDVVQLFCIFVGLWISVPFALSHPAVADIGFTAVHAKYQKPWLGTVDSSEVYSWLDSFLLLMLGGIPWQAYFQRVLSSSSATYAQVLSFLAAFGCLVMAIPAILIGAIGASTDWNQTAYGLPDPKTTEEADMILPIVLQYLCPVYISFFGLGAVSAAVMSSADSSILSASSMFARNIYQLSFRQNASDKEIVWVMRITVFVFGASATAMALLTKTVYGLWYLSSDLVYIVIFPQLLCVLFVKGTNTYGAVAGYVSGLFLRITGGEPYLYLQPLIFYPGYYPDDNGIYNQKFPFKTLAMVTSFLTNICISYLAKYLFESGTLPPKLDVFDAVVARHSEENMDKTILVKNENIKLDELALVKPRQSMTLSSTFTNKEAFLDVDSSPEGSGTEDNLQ
GalR3 antag = antagonists of human GalR3; O60755; HEK293 GalR3-CNG cAMP membrane potential fluorescence; galR3 body fused to GalR1 C-terminus; inhibition, % at 3 µM; hit rate 0.44% among 360,000;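 active = inhibition above the screen-wide average plus 3 SD, cut at about 13% in these data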;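 note: forskolin and galanin both at EC90 stimulate the cells; cAMP rise reported by CNG channel membrane potential dye signal; 0% = forskolin plus galanin with DMSO and 100% = forskolin alone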
COUP-TFII inh = NR2F2 (human) inhibition, primary screen | HEK293T NGFI-A luciferase reporter, luminescence | hit rate 0.7% among 370,000 | inhibition, % at 8.6 µM | P24468;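 active = inhibition above a per-plate cutoff, mean inhibition of test wells between control levels plus 3 SD, cut at about 38% in these data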;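 note: cells cotransfected with COUP-TFII expression vector driving the NGFI-A reporter; 0% = median of COUP-TF2 test wells and 100% = reporter-only cells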
CHT allo act = allosterically activates the human high affinity choline transporter | CHT-expressing cells, membrane potential dye, choline EC20; stronger effect = higher value; LV-AA mutant CHT in HEK293 cells | AID 488977 | hit rate 0.49% among 310,000 | B-score at 10 µM | Q9GZV3;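 active = initial fluorescence not abnormally high and integrated response B-score, plate-corrected, over 3 SD above library mean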
NR2E3 ag-2 = NR2E3 (human) agonism; Q9Y5X4; GST-NR2E3/biotin-RetCOR TR-FRET, 1536-well; inhibition of corepressor binding, % at 4.78 µM; hit rate 0.12% among 320,000; AID 2300;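 active = percent inhibition above the cutoff of mean plus 3 SD of all tested compounds, set per screening campaign, cut at about 20% in these data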;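 note: 0% = DMSO wells and 100% = biotin wells as full block of FRET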
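System: GST-tagged NR2E3 plus biotinylated RetCOR corepressor; Buffer or medium: pH 7.5 Tris-based buffer; Probe or stimulus: RetCOR corepressor, biotinylated, 7 nM; Doses: compound at 4.8 µM, single dose; Schedule: 5 h incubation at 4 °C; Technique: time-resolved FRET; Evaluation: percent inhibition of TR-FRET ratio; Replication: one well per compound, singlicate testing.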
CHT activ conf = confirmation of human choline transporter (CHT) activators; shares compounds with CHT allo act; CHT-expressing cells, membrane potential dye fluorescence (FDSS); % of choline EC20–EC90 response window; HEK293 expressing CHT LV-AA mutant; choline added at its EC20; activation, % at 10 µM; hit rate 91% among 2,500; AID 504833;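 active = primary screen active, with duplicate mean activation above negative control mean plus 3 SD, cut at about 11% in these data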
HEK293 MP dye = CHT activator counter-screen hit in parental HEK293 cells; ratio readout change at 10 µM, hits read low; hit rate 62% among 2,500; shares compounds with CHT allo act; membrane potential dye fluorescence (FDSS); measured after EC20 choline addition;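 active = duplicate-averaged ratio beyond 3 SD from buffer wells, up or down, though filed actives are nearly all decreases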
* marks the source's active call; other numbers are inactive results; i = inactive; · = no result shown. An excerpt weighted towards active compounds, which were near 2.3% of everything screened.

SMILES	NR2E3 ag-1	CHT inh	GalR3 antag	COUP-TFII inh	CHT allo act	NR2E3 ag-2	CHT activ conf	HEK293 MP dye
CC(C)Sc1nc(N)c2c3c(sc2n1)CN(C)CC3	-10	i	0	-12	i	3	31*	-44*
COc1ccc(F)cc1C(=O)C1CCCN(Cc2cccn2-c2ccccn2)C1 (stereo not given)	-8	i	-7	11	16*	4	58*	i
CCN1CCN(c2cc(N3CCN(C(=O)c4ccco4)CC3)c3c4c(onc24)-c2ccccc2C3=O)CC1	-23	i	·	·	i	-15	25*	-52*
CCOc1ccc(-n2c(SCC(=O)Nc3cccc4ccccc34)nnc2-c2ccncc2)cc1	·	·	·	-16	·	·	·	·
Cc1c(OC(C)C(=O)NC2CC(C)(C)NC(C)(C)C2)ccc2c3c(c(=O)oc12)CCC3 (stereo not given)	0	i	1	7	6.7*	-1	43*	-52*
CCCCCCSc1ccc([C@H]2N[C@@](CC(C)C)(C(=O)OC)[C@H]3C(=O)N(C)C(=O)[C@@H]23)cc1OC	13	i	-9	-11	7.2*	0	18*	i
N#CCC(=O)NNc1c([N+](=O)[O-])cc(C(F)(F)F)cc1[N+](=O)[O-]	-10	i	3	16	i	-10	27*	-44*
CCn1cc(/C=C(\NC(=O)c2ccccc2OC)C(=O)NCCCn2ccnc2)c2ccccc21	-28	i	-7	-19	i	0	·	·
CN(C)Cc1cc(OCc2ccccc2)cc(CN(C)C)c1O	21	·	-5	-3	·	·	·	·
COC(=O)[C@]1(C)CN(C(=O)OC(C)(C)C)C2=C1C(=O)C[C@@](C)(C(=O)OC(C)(C)C)C2	·	·	·	-5	·	·	·	·
Cc1cc(C)c(C#N)c(SCc2cn3c(C)cccc3n2)n1	2	i	-3	0	i	-2	56*	-42*
N#Cc1c(NC(=O)CCn2cnc3ccccc3c2=O)oc(-c2ccccc2)c1-c1ccccc1	-17	i	-5	8	i	-3	5	i
CCOC(=O)[C@@]12CN(C(=O)OC(C)(C)C)CC=C1N(Cc1ccc(OC)cc1)C(=O)[C@H]2CC(=O)N1CCCCC1	·	·	·	7	·	·	·	·
CCCCCC[N+](C)(C)CCSSCC[N+](C)(C)CCCCCC	4	i	-2	10	i	-1	38*	-46*
Cc1noc(C)c1COC(=O)c1ccccc1Oc1ccccc1	-18	i	-5	-4	i	3	14*	i
COc1cc(Nc2c3c(nc4ccccc24)CCC3)cc(OC)c1OC	-49	i	-6	-39	i	-3	36*	-36*
Nc1ccccc1C(=O)NNC1=C(C(=O)C(F)(F)F)CCC1	-201	i	-3	-1	i	4	·	·
O=S1(=O)C=CCN1Cc1cn(Cc2cccc(Cl)c2)nn1	·	·	·	-11	·	·	·	·
COc1ccc(CCC[C@@H](CCC(=O)N(c2ccccc2)c2ccccc2)CCc2ccccc2)cc1	·	·	·	1	·	·	·	·
CN1CCc2c(sc3nc(SCC(N)=O)n(-c4ccccc4)c(=O)c23)C1	-5	i	2	2	i	1	40*	-34*
O=C(CSc1nc2ccccc2n1Cc1ccccc1Cl)NN=C/C(Br)=C/c1ccccc1	·	·	·	-15	·	·	·	·
COc1ccc(C(C)=O)cc1Cn1c(C)c(C(=O)NCc2cccc(Cl)c2)sc1=O	27	·	2	26	·	·	·	·
CCCN(CCC)C(=O)c1oc2ccccc2c1NC(=O)Cc1cccc(OC)c1	-17	i	-7	-17	16*	0	29*	i
CC(=O)Nc1ccc(N2CCCC(C)C2)c([N+](=O)[O-])c1 (stereo not given)	-14	i	-3	-19	i	1	·	·
